Test results published in ChEMBL document CHEMBL3745596, “Chlorophenoxy aminoalkyl derivatives as histamine H(3)R ligands and antiseizure agents” (Bioorg Med Chem, 2016).
The source made the active and inactive calls.

Legend:
Mus musculus [1] = experiment: Anticonvulsant activity in ip dosed CF1 albino mouse assessed as protection against subcutaneous pentetrazole-induced seizure after 0.25 hrs; type: functional
How it was run: (§1)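 Male CF-1 mice, ip in 0.5% methylcellulose; pentetrazole at CD97 (85 mg/kg) injected subcutaneously in a loose fold of neck skin. Observed 30 min; absence of even a threshold seizure (single clonic spasm lasting at least 5 s) counted as protection. Scored protected/tested, or ED50.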

Mus musculus [2] = experiment: Neurotoxicity in CF1 albino mouse at 30 mg/kg, ip after 4 hrs by rotarod test; type: toxicity, organism-based; conditions: in vivo
How it was run: (§2)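 Rotarod neurotoxicity in male albino CF-1 mice dosed ip with compound suspended in 0.5% methylcellulose. Animal placed on a 1 inch diameter knurled plastic rod rotating at 6 rpm. Neurotoxicity scored when the animal falls off three times within 1 min. Readout is number of animals toxic/number tested at the stated time after dosing. TD50 with 95% confidence interval from the quantitative study.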

Mus musculus [3] = experiment: Neurotoxicity in CF1 albino mouse at 100 mg/kg, ip after 4 hrs by rotarod test; type: toxicity, organism-based; conditions: in vivo; how it was run: as §2
Mus musculus [4] = experiment: Neurotoxicity in CF1 albino mouse at 300 mg/kg, ip after 4 hrs by rotarod test; type: toxicity, organism-based; conditions: in vivo; how it was run: as §2
Mus musculus [5] = experiment: Anticonvulsant activity in CF1 albino mouse assessed as protection against maximal electroshock-induced seizure at 100 mg/kg, ip after 0.5 hrs; type: functional, organism-based
How it was run: (§3)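 Male CF-1 mice dosed ip as suspension in 0.5% methylcellulose. Corneal electrodes deliver 60 Hz alternating current, 50 mA for […], after a drop of 0.5% tetracaine HCl in 0.9% NaCl per eye. Protection means abolition of hindlimb tonic extension; scored as protected/tested, or ED50 with 95% confidence interval.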

Mus musculus [6] = experiment: Neurotoxicity in CF1 albino mouse at 10 mg/kg, ip after 0.5 hrs by rotarod test; type: toxicity, organism-based; conditions: in vivo
How it was run: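 Rotarod neurotoxicity in male CF-1 mice dosed ip as 0.5% methylcellulose suspension: mouse placed on 1 inch knurled rod rotating at 6 rpm; toxicity when the animal falls off three times within 1 min, with other signs noted. Scored as toxic/tested at 0.5 h and 4 h.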

Histamine H3 receptor = Histamine H3 receptor (Homo sapiens, UniProt Q9Y5N1); experiment: Displacement of [3H]-Nalpha-methylhistamine from human recombinant histamine H3 receptor expressed in HEK293 cells after 90 mins; type: cell-based
Mus musculus [7] = experiment: Anticonvulsant activity in CF1 albino mouse assessed as protection against subcutaneous pentetrazole-induced seizure at 30 mg/kg, ip after 4 hrs; type: functional, organism-based; how it was run: as §1
Mus musculus [8] = experiment: Anticonvulsant activity in CF1 albino mouse assessed as protection against maximal electroshock-induced seizure at 30 mg/kg, ip after 0.5 hrs; type: functional, organism-based; how it was run: as §3
Mus musculus [9] = experiment: Anticonvulsant activity in CF1 albino mouse assessed as protection against subcutaneous pentetrazole-induced seizure at 30 mg/kg, ip after 0.5 hrs; type: functional, organism-based; how it was run: as §1
Mus musculus [10] = experiment: Anticonvulsant activity in CF1 albino mouse assessed as protection against subcutaneous pentetrazole-induced seizure at 100 mg/kg, ip after 0.5 hrs; type: functional, organism-based; how it was run: as §1
Mus musculus [11] = experiment: Neurotoxicity in CF1 albino mouse at 30 mg/kg, ip after 0.5 hrs by rotarod test; type: toxicity, organism-based; conditions: in vivo; how it was run: as §2
Rattus norvegicus = experiment: Anticonvulsant activity in Sprague-Dawley rat assessed as protection against maximal electroshock-induced seizure at 30 mg/kg, po; type: functional
Mus musculus [12] = experiment: Anticonvulsant activity in CF1 albino mouse assessed as protection against subcutaneous pentetrazole-induced seizure at 100 mg/kg, ip after 4 hrs; type: functional, organism-based; how it was run: as §1
Mus musculus [13] = experiment: Neurotoxicity in CF1 albino mouse assessed as death at 300 mg/kg, ip after 0.5 hrs by rotarod test; type: toxicity, organism-based; conditions: in vivo
How it was run: (§4)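 Male albino CF-1 mice dosed ip with compound suspended in 0.5% methylcellulose, then placed on a 1-inch knurled plastic rod turning at 6 rpm. A fall three times within 1 min counted as neurotoxicity. Observations were made at 0.5 h and 4 h after dosing. Result given as animals showing toxicity per animals tested, with the kind of toxicity recorded.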

Mus musculus [14] = experiment: Anticonvulsant activity in CF1 albino mouse assessed as protection against maximal electroshock-induced seizure at 30 mg/kg, ip after 4 hrs; type: functional, organism-based; how it was run: as §3
Mus musculus [15] = experiment: Anticonvulsant activity in CF1 albino mouse assessed as protection against maximal electroshock-induced seizure at 3 mg/kg, ip after 0.5 hrs; type: functional, organism-based; how it was run: as §3
Mus musculus [16] = experiment: Anticonvulsant activity in CF1 albino mouse assessed as protection against maximal electroshock-induced seizure at 10 mg/kg, ip after 0.5 hrs; type: functional, organism-based; how it was run: as §3
Mus musculus [17] = experiment: Neurotoxicity in CF1 albino mouse assessed as unable to grasp rotarod and death at 100 mg/kg, ip after 0.5 hrs by rotarod test; type: toxicity, organism-based; conditions: in vivo; how it was run: as §4
Mus musculus [18] = experiment: Neurotoxicity in CF1 albino mouse at 3 mg/kg, ip after 0.5 hrs by rotarod test; type: toxicity, organism-based; conditions: in vivo; how it was run: as §2
Mus musculus [19] = experiment: Anticonvulsant activity in CF1 albino mouse assessed as protection against maximal electroshock-induced seizure at 100 mg/kg, ip after 4 hrs; type: functional, organism-based; how it was run: as §3
Mus musculus [20] = experiment: Anticonvulsant activity in CF1 albino mouse assessed as protection against 6 Hz-psychomotor-induced seizure at 50 mg/kg, ip after 0.5 hrs; type: functional, organism-based
How it was run: (§5)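 Male CF-1 mice, ip suspension in 0.5% methylcellulose. Corneal stimulation 0.2 ms monopolar rectangular pulses at 6 Hz, 32 mA for 3 s via constant-current device; mice without minimal clonic phase seizure counted protected. Groups of four; read at 0.25, 0.5, 1, 2, 4 h; result as protected/tested.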

Mus musculus [21] = experiment: Anticonvulsant activity in CF1 albino mouse assessed as protection against 6 Hz-psychomotor-induced seizure at 50 mg/kg, ip after 1 hr; type: functional, organism-based; how it was run: as §5
Mus musculus [22] = experiment: Neurotoxicity in CF1 albino mouse at 50 mg/kg, ip after 1 hr by rotarod test; type: toxicity, organism-based; conditions: in vivo; how it was run: as §2
Mus musculus [23] = experiment: Anticonvulsant activity in CF1 albino mouse assessed as protection against 6 Hz-psychomotor-induced seizure at 50 mg/kg, ip after 2 hrs; type: functional, organism-based; how it was run: as §5
Mus musculus [24] = experiment: Neurotoxicity in CF1 albino mouse at 50 mg/kg, ip after 4 hrs by rotarod test; type: toxicity, organism-based; conditions: in vivo; how it was run: as §2
Mus musculus [25] = experiment: Neurotoxicity in CF1 albino mouse at 50 mg/kg, ip after 2 hrs by rotarod test; type: toxicity, organism-based; conditions: in vivo; how it was run: as §2
Mus musculus [26] = experiment: Anticonvulsant activity in CF1 albino mouse assessed as protection against 6 Hz-psychomotor-induced seizure at 50 mg/kg, ip after 4 hrs; type: functional, organism-based; how it was run: as §5
Mus musculus [27] = experiment: Anticonvulsant activity in ip dosed CF1 albino mouse assessed as protection against maximal electroshock-induced seizure after 0.25 hrs; type: functional; how it was run: as §3
Mus musculus [28] = experiment: Protective index, ratio of TD50 for ip dosed CF1 albino mouse to ED50 for ip dosed CF1 albino mouse assessed as protection against maximal electroshock-induced seizure after 0.25 hrs; type: functional
Mus musculus [29] = experiment: Anticonvulsant activity in CF1 albino mouse assessed as protection against 6 Hz-psychomotor-induced seizure at 50 mg/kg, ip after 0.25 hrs; type: functional, organism-based; how it was run: as §5
Mus musculus [30] = experiment: Neurotoxicity in CF1 albino mouse at 30 mg/kg, ip after 0.25 to 4 hrs by rotarod test; type: toxicity, organism-based; conditions: in vivo; how it was run: as §2
Mus musculus [31] = experiment: Anticonvulsant activity in CF1 albino mouse assessed as protection against 6 Hz-psychomotor-induced seizure at 30 mg/kg, ip after 0.25 to 4 hrs; type: functional, organism-based; how it was run: as §5

Histamine H3 receptor, sequence (Q9Y5N1 whole entry): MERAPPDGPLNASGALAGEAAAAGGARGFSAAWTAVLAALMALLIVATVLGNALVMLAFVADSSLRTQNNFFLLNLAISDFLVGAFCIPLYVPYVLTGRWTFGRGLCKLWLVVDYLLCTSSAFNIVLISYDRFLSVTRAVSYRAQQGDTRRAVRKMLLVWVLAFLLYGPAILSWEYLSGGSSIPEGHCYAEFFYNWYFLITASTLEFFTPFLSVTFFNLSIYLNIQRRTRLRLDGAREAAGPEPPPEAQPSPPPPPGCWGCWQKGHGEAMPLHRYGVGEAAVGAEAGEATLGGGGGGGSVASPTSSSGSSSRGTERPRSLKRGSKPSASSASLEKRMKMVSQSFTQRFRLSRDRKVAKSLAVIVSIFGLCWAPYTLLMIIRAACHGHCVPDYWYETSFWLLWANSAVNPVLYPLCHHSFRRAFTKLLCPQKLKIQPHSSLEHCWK

Row | SMILES | ED50 (Mus musculus [1]) | Activity (Mus musculus [2]) | Activity (Mus musculus [3]) | Activity (Mus musculus [4]) | Activity (Mus musculus [5]) | Activity (Mus musculus [6]) | Ki (Histamine H3 receptor) | Activity (Mus musculus [7]) | Activity (Mus musculus [8]) | Activity (Mus musculus [9]) | Activity (Mus musculus [10]) | Activity (Mus musculus [11]) | Activity (Mus musculus [12]) | Activity (Mus musculus [13]) | Activity (Mus musculus [14]) | Activity (Mus musculus [15]) | Activity (Mus musculus [16]) | Activity (Mus musculus [17]) | Activity (Mus musculus [18]) | Activity (Mus musculus [19]) | also measured
1 | CCCC(CCC)C(=O)O [VALPROIC ACID] | 220 mg/kg |  |  |  |  |  |  |  |  |  |  |  |  |  |  |  |  |  |  |  | 
2 | Clc1ccc(OCCCCCN2CCCCC2)cc1.O=C(O)C(=O)O |  | Non-toxic | Non-toxic | Non-toxic | Active | Non-toxic | 427 nM | inactive | Active | inactive | inactive | Non-toxic | inactive | Toxic | inactive | inactive | inactive | Toxic | Non-toxic |  | Activity (Rattus norvegicus): inactive
3 | Clc1cccc(OCCCCCCCN2CCCCCC2)c1.O=C(O)C(=O)O |  | Non-toxic | Non-toxic | Non-toxic | Active |  | > 150000 nM | inactive | inactive | inactive |  | Non-toxic | inactive |  | inactive |  |  |  |  | inactive | 
4 | Clc1cccc(OCCCCCCN2CCCCC2)c1.O=C(O)C(=O)O |  | Non-toxic | Non-toxic | Non-toxic | Active | Non-toxic | 255 nM | inactive | Active | inactive | inactive | Non-toxic | inactive | Toxic | inactive | inactive | inactive | Toxic | Non-toxic | Active | Activity (Mus musculus [20]): inactive; Activity (Mus musculus [21]): inactive; Activity (Mus musculus [22]): Non-toxic; Activity (Mus musculus [23]): inactive; Activity (Mus musculus [24]): Non-toxic; Activity (Mus musculus [25]): Non-toxic; Activity (Rattus norvegicus): 25%; Activity (Mus musculus [26]): inactive
5 | CC1CCCN(CCCCCCCOc2cccc(Cl)c2)C1.O=C(O)C(=O)O (stereo not drawn) |  | Non-toxic | Non-toxic | Non-toxic | Active |  | 466 nM | inactive | inactive | inactive | inactive | Non-toxic | inactive | Toxic | inactive |  |  | Toxic |  | Active | 
6 | Nc1nnc(-c2cccc(Cl)c2Cl)c(N)n1 [LAMOTRIGINE] | > 40 mg/kg |  |  |  |  |  |  |  |  |  |  |  |  |  |  |  |  |  |  |  | ED50 (Mus musculus [27]): 7.47 mg/kg; Ratio TD50/ED50 (Mus musculus [28]): 4
7 | CC1CCN(CCCCCCOc2cccc(Cl)c2)CC1.O=C(O)C(=O)O |  | Non-toxic | Non-toxic | Non-toxic | Active | Non-toxic | 412 nM | inactive | Active | inactive |  | Non-toxic |  | Toxic | inactive | inactive | inactive |  | Non-toxic | Active | Activity (Mus musculus [22]): Non-toxic; Activity (Mus musculus [29]): Active; Activity (Mus musculus [24]): Non-toxic; Activity (Mus musculus [25]): Non-toxic; Activity (Rattus norvegicus): 25%
8 | CCC1(c2ccccc2)C(=O)NC(=O)NC1=O [PHENOBARBITAL] | 13.2 mg/kg |  |  |  |  |  |  |  |  |  |  |  |  |  |  |  |  |  |  |  | ED50 (Mus musculus [27]): 21.8 mg/kg
9 | Clc1cccc(OCCCCCCN2CCCCCC2)c1.O=C(O)C(=O)O |  | Non-toxic | Non-toxic | Non-toxic | Active | Non-toxic | 293 nM | inactive | Active | inactive | inactive |  |  | Toxic | inactive | inactive | inactive | Toxic | Non-toxic |  | Activity (Mus musculus [20]): inactive; Activity (Mus musculus [30]): Non-toxic; Activity (Mus musculus [21]): inactive; Activity (Mus musculus [23]): inactive; Activity (Mus musculus [29]): inactive; Activity (Mus musculus [31]): inactive; Activity (Mus musculus [26]): inactive
